Test results as given in ChEMBL document CHEMBL1275442, “Pharmacokinetics and tissue distribution of anidulafungin in rats” (Antimicrob Agents Chemother, 2008).
In brackets after ≈: the same amount, converted by molar mass. One block for each compound: values may come before it. *1 amine or outer side, *2 acyl side, *3 side chain or, on linkers, in order; H or OH if unused. Where a SMILES comes first, the peptide text is derived from it. Bridges are numbered along the chain shown (N, C = ends). [ ]: non-standard residue; d: D form. The star is where a group is joined. hTyr(3S-OH,4S-OH,3'-OSO3H) = N[C@H](C(=O)O)[C@H](O)[C@@H](O)c1ccc(O)c(OS(=O)(=O)O)c1; pTerphenylCO(4''-OnC5H11) = CCCCCOc1ccc(-c2ccc(-c3ccc(C(=O)*)cc3)cc2)cc1; Orn(4R-OH,5R-OH) = O=C([C@H](C[C@@H](O)[C@@H](O)N[*:3])N[*:1])[*:2]; hTyr(3S-OH,4S-OH) = N[C@H](C(=O)O)[C@H](O)[C@@H](O)c1ccc(O)cc1; Pro(3S-OH,4S-Me) = C[C@H]1CN[C@H](C(=O)O)[C@H]1O; X1 = CCCCCOc1ccc(-c2cc(-c3ccc(C(=O)*)cc3)no2)cc1; Gln(3R-OH) = NC(=O)C[C@@H](O)[C@H](N)C(=O)O; Hyp = O=C(O)[C@@H]1C[C@@H](O)CN1

Key:
[1] = Ratio of AUC (0 to infinity) in F344 rat liver to AUC (0 to infinity) in F344 rat plasma at 5 mg/kg, iv administered as single bolus dose; type: ADME, organism-based; design: dose 5 mg/kg, route intravenous; details: liver and plasma
Procedure, shortened: (§1)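 Male F344 rats, 10–11 weeks old, 223.6–243.8 g, given a single IV dose of [¹⁴C]-labelled drug over about 5 min. Tissue and plasma sampled predose and at 0.083–72 h, n = 3 per time point. Parent drug measured by HPLC-UV; tissue LLOQ 220 ng/g, plasma LLOQ 20 ng/ml. AUC0-∞ by noncompartmental analysis of the composite mean profile; ratio is tissue AUC over plasma AUC.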

[2] = Ratio of AUC (0 to infinity) in F344 rat lung to AUC (0 to infinity) in F344 rat plasma at 5 mg/kg, iv administered as single bolus dose; type: ADME, organism-based; design: dose 5 mg/kg, route intravenous; details: lung and plasma; procedure, shortened: as §1
[3] = Ratio of AUC (0 to infinity) in F344 rat kidney to AUC (0 to infinity) in F344 rat plasma at 5 mg/kg, iv administered as single bolus dose; type: ADME, organism-based; design: dose 5 mg/kg, route intravenous; details: kidney and plasma; procedure, shortened: as §1
[4] = Ratio of AUC in rat lung to AUC in rat plasma at 1 mg/kg, iv; type: ADME, organism-based; design: dose 1 mg/kg, route intravenous; details: lung and plasma, read-out: Ratio AUC
[5] = Ratio of AUC in rat kidney to AUC in rat plasma at 1 mg/kg, iv; type: ADME, organism-based; design: dose 1 mg/kg, route intravenous; details: kidney and plasma, read-out: Ratio AUC
[6] = Ratio of AUC in rat liver to AUC in rat plasma at 1 mg/kg, iv; type: ADME, organism-based; design: dose 1 mg/kg, route intravenous; details: liver and plasma, read-out: Ratio AUC
[7] = Total body clearance in F344 rat at 5 mg/kg, iv administered as single bolus dose; type: ADME, organism-based; design: dose 5 mg/kg, route intravenous; details: in vivo
Procedure, shortened: (§2)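 F344 males, 10 to 11 weeks old and 223.6 to 243.8 g, got a single 5 mg/kg iv dose of [14C]anidulafungin over about 5 min. Plasma and tissues were collected predose and at 0.083 to 72 h, n = 3 per time point. Parent drug was quantified by HPLC-UV, with LLOQ/ULOQ of 20/5,120 ng/ml in plasma and 220/56,320 ng/g in tissue. Noncompartmental parameters came from a composite mean concentration-time profile.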

[8] = test system: Aspergillus fumigatus; experiment: Antifungal activity against Aspergillus fumigatus; type: functional
[9] = test system: Candida; experiment: Antifungal activity against Candida sp.; type: functional
[10] = Volume of distribution in F344 rat at 5 mg/kg, iv administered as single bolus dose; type: ADME, organism-based; design: dose 5 mg/kg, route intravenous; details: in vivo; procedure, shortened: as §2
[11] = test system: Aspergillus flavus; experiment: Antifungal activity against Aspergillus flavus; type: functional

Kp [1]: 12.4
Kp [2]: 10.4
Kp [3]: 10.7
SMILES: CC[C@H](C)C[C@H](C)CCCCCCCCC(=O)N[C@H]1C[C@@H](O)[C@@H](NCCN)NC(=O)[C@@H]2[C@@H](O)CCN2C(=O)[C@H]([C@H](O)CCN)NC(=O)[C@H]([C@H](O)[C@@H](O)c2ccc(O)cc2)NC(=O)[C@@H]2C[C@@H](O)CN2C(=O)[C@H]([C@@H](C)O)NC1=O [CASPOFUNGIN]

SMILES: CCCCCOc1ccc(-c2cc(-c3ccc(C(=O)N[C@H]4C[C@@H](O)[C@@H](O)NC(=O)[C@@H]5[C@@H](O)[C@@H](C)CN5C(=O)[C@H]([C@H](O)CC(N)=O)NC(=O)[C@H]([C@H](O)[C@@H](O)c5ccc(O)c(OS(=O)(=O)O)c5)NC(=O)[C@@H]5C[C@@H](O)CN5C(=O)[C@H]([C@@H](C)O)NC4=O)cc3)no2)cc1 [MICAFUNGIN] (X1-[Orn(4R-OH,5R-OH)]T[Hyp][hTyr(3S-OH,4S-OH,3'-OSO3H)][Gln(3R-OH)][Pro(3S-OH,4S-Me)]; lactam 1-C)
Kp [4]: 3.6
Kp [5]: 3.2
Kp [6]: 7.8

SMILES: CCCCCOc1ccc(-c2ccc(-c3ccc(C(=O)N[C@H]4C[C@@H](O)[C@@H](O)NC(=O)[C@@H]5[C@@H](O)[C@@H](C)CN5C(=O)[C@H]([C@@H](C)O)NC(=O)[C@H]([C@H](O)[C@@H](O)c5ccc(O)cc5)NC(=O)[C@@H]5C[C@@H](O)CN5C(=O)[C@H]([C@@H](C)O)NC4=O)cc3)cc2)cc1 [ANIDULAFUNGIN] ({pTerphenylCO(4''-OnC5H11)}-[Orn(4R-OH,5R-OH)]T[Hyp][hTyr(3S-OH,4S-OH)]T[Pro(3S-OH,4S-Me)]; lactam 1-C)
clearance [7]: 1.4 mL/min/kg
MIC90 [8]: 0.03 µg/mL (≈ 0.0263 µM)
MIC90 [9]: 0.06 µg/mL (≈ 0.0526 µM)
Vd [10]: 2.2 L/kg
MIC90 [11]: 0.08 µg/mL (≈ 0.0702 µM)
